Compound activity deposited in PubChem BioAssay by several laboratories.
MEKK2 WT-MEK5: modulators of MEK5 binding to wildtype MEKK2, primary screen, biochemical, multiplex bead flow cytometry, Alexa488-MEK5 | Mitogen-activated protein kinase kinase kinase 2 (Homo sapiens), Q9Y2U5 | Alexa488-MEK5 binding to MEKK2 WT; actives lie on both sides | binding response (% of control), % at 10 µM | hit rate 1.1% among 290,000 | AID 1531, 2009; in the data active = binding response below about 67% or above about 130%
MEKK3 PB1 HTS: modulators of MEKK3-MEK5 PB1 binding, primary screen, biochemical, wildtype MEKK3, multiplex bead flow cytometry, Alexa488-MEK5. Mitogen-activated protein kinase kinase kinase 3 (Homo sapiens), Q99759. bead-based flow cytometry, Alexa488-MEK5 binding to MEKK3; actives lie on both sides; 0 = blocked by unlabeled MEK5, 100 = vehicle. binding response (% of control), % at 10 µM. hit rate 1.4% among 290,000. AID 1529, 2009;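 active = binding response more than 3 SD above or below the average of its plate-row segment, actives on both sides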;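 note: Alexa488 bead fluorescence after subtracting the streptavidin-only scavenger bead signal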
STK33 inh: inhibitors of purified STK33 kinase, primary screen, biochemical, ADP-Glo luminescence, homogeneous, cell-free; AID 2661, 2010; MBP phosphorylation; hit rate 0.073% among 320,000; inhibition, % at 10 µM; Serine/threonine-protein kinase 33 (Homo sapiens), Q9BYT3;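 active = inhibition at or above 25%, using the most active replicate where run in duplicate; inactive = inhibition below 25%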
MEKK2mut PB1 HTS: MEK5 binding signal on mutant MEKK2 PB1, primary screen, biochemical, multiplex bead flow cytometry, Alexa488-MEK5; Alexa488-MEK5 binding to MEKK2 mutant; percent response, % at 10 µM; hit rate 0.35% among 290,000; in the data active = percent response above about 24%, passing the limit was not always enough
GSK3B inh: human GSK3beta kinase inhibitors, primary screen, biochemical, cell-free homogeneous, HTS | Glycogen synthase kinase-3 beta (Homo sapiens), P49841 | GST-GSK3beta kinase, ADP-Glo luminescence, 60 min; active compounds read low | activity score (negative = inhibition), % at 10 µM | hit rate 0.038% among 300,000 | AID 2097, 2009;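 active = more than half of replicate wells score below -50%, meaning over 50% inhibition versus plate controls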;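 note: 0% = median DMSO wells and -100% = median GW8510 positive control wells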
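Assay system: GST-fused GSK3beta enzyme, cell-free / Medium: Tris pH 7.5 buffer with MgCl2, DTT, BSA, heparin / Also added: peptide substrate plus 25 µM ATP (final) / Compound: 10 µM single point / Timing: kinase reaction with compound 60 min at room temperature / Detection: ADP-Glo luminescence / Benchmarks: DMSO neutral wells and GW8510 at 20 µM as positive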
GSK3A inh: blockers of GSK3A enzyme activity – biochemical, luminescence, cell-free homogeneous, HTS, primary screen | Glycogen synthase kinase-3 alpha (Homo sapiens), P49840 | GSK-3 alpha kinase, ADP-Glo luminescence, 60 min | inhibition, % at 10 µM | hit rate 0.1% among 320,000 | AID 2650, 2010;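 active = more than half of replicates show inhibition above 20%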;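 note: GST-tagged GSK-3 alpha with peptide substrate and 25 µM ATP; 0% = DMSO neutral wells and 100% = GW8510 positive control wells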
Target sequence (P49840 whole entry, looked up): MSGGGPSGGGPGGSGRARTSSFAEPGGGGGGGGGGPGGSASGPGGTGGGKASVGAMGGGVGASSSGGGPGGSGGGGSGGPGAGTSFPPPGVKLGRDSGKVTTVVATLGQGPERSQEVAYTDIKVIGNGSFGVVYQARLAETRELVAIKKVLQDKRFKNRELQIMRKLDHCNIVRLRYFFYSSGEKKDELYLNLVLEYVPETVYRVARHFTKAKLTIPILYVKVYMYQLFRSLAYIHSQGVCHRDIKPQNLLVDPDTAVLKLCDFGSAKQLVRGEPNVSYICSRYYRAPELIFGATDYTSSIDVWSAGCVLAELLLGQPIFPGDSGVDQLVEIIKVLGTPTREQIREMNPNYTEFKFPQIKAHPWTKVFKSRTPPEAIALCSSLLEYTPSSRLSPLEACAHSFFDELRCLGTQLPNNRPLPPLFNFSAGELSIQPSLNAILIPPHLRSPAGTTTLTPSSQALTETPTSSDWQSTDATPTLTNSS
MEKK2wt confirm: modulators of MEK5 binding to wildtype MEKK2, confirmation, biochemical, single concentration, multiplex bead flow cytometry | shares compounds with MEKK3 PB1 HTS | Alexa488-MEK5 binding to MEKK2 WT; actives lie on both sides | binding response (% of control), % at 10 µM | hit rate 2.4% among 5,900 | AID 1892, 2009; in the data active = binding response below about 16% or above about 210%; inactive = in between
MEKK2mut confirm: mutant MEKK2 PB1-MEK5 binding signal retest – biochemical, single concentration, multiplex bead flow cytometry, confirmation | Alexa488-MEK5 binding to MEKK2 mutant | shares compounds with MEKK3 PB1 HTS | hit rate 2% among 5,900 | percent response, % at 10 µM | AID 1893, 2009; in the data active = percent response mostly above about 71%, no sharp cut-off; inactive = mostly below about 38%;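 note: higher means compound restores mutant binding toward wildtype level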
MEKK3-MEK5 inh: MEKK3 wild-type PB1 binding to MEK5, inhibitors, confirmation, biochemical, bead multiplex flow cytometry, single concentration, wildtype. Alexa488-MEK5 binding to MEKK3; active compounds read low. binding response (% of control), % at 10 µM. shares compounds with MEKK3 PB1 HTS. hit rate 1.8% among 5,900;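 active = binding response below 72% of control, or above a set upper limit, though filed actives all read lower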;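 note: 100% = DMSO only wells and 0% = binding blocked by excess unlabeled MEK5; lower values mean stronger disruption of MEK5 binding to MEKK3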
Numbers without * were called inactive; / = no result shown; [ ] = remark or other dose. The list is not random: actives were taken first. Their share in the collection is about 2.1%.

SMILES	MEKK2 WT-MEK5	MEKK3 PB1 HTS	STK33 inh	MEKK2mut PB1 HTS	GSK3B inh	GSK3A inh	MEKK2wt confirm	MEKK2mut confirm	MEKK3-MEK5 inh
O=C(O)C1=CCNCC1	113.0	114.0	-1.3	5.0	-1.5	0.5	/	/	/
O=C(NCC(=O)N(CC1CCCO1)C(C(=O)NC1CCCCC1)c1cccnc1)c1cccs1 (stereo not given)	123.0	131.0*	-2.1	3.0	-1.1	-5.2	103.0	6.0	106.0
COc1ccccc1C(=O)NNC(=O)C1CC=CCC1 (stereo not given)	38.0*[inhibitor]	25.0*[inhibitor]	2.4	-20.0	-1.9	5.9	103.0	1.0	102.0
O=C(CCc1ccccc1)N=C1SC2CS(=O)(=O)CC2N1c1ccccc1F (stereo not given)	103.0	102.0	3.9	2.0	-4.3	-1.3	/	/	/
O=C(Nc1ccc(F)c(Cl)c1)Nc1csc2ccccc12	191.0*	104.0	-0.5	34.0	-1.7	4.0	164.0	26.0	107.0
OCCNc1nc(Nc2ccc(Br)cc2)nc2ccccc12	146.0*	108.0	12.4	28.0	-2.5	1.8	132.0	36.0	104.0
CC(C)(C)NC(=O)COc1ccc(CNCc2cccs2)cc1	-1.0*[inhibitor]	2.0*[inhibitor]	-0.9	-27.0	-4.6	0.8	109.0	9.0	102.0
O=C(CN1C(=O)CNC1=O)Nc1cc(Cl)cc(Cl)c1	/	/	-0.9	/	/	1.9	/	/	/
O=C1NNC(c2ccccc2)=N/C1=C\c1ccccc1Cl	72.0	74.0	/	-14.0	/	/	/	/	/
CCOc1cc(C(=S)N2CCOCC2)ccc1OC	95.0	99.0	-1.1	0.0	1.5	-2.2	/	/	/
CCOC(=O)/C(C#N)=C/Nc1ccccc1OC	2.0*[inhibitor]	2.0*[inhibitor]	0.6	-16.0	1.5	0.1	106.0	9.0	105.0
COC(=O)c1c(NC(=O)c2ccc(OC(C)C)cc2)sc2c1CC(C)(C)NC2(C)C	173.0*	104.0	-1.2	46.0	0.2	1.0	160.0	28.0	106.0
CC1CCCN(C(=O)C2CCN(CCCc3ccccc3)CC2)C1 (stereo not given)	98.0	79.0*[inhibitor]	-1.1	-5.0	1.6	-2.6	99.0	-2.0	94.0
O=C(COc1ccccc1[N+](=O)[O-])N/N=C/c1ccc(O)cc1	102.0	136.0*	/	0.0	-51.0*	/	103.0	1.0	105.0
CC1(OC(=O)CCc2ccccc2)C(=O)C=C2C=C(c3ccc(C#N)cc3)N(CC3CC3)C=C2C1=O (stereo not given)	92.0	95.0	0.9	6.0	2.2	-0.8	/	/	/
CCO[C@H]1OC(C(=O)NC2CC2)=C[C@@H](c2c[nH]c3ccccc23)[C@@H]1CCCO	87.0	92.0	-0.3	5.0	2.2	2.7	/	/	/
O=P(Cc1ccccc1)(c1ccccc1)c1ccccc1	115.0	96.0	-0.7	3.0	1.3	-2.1	/	/	/
CCN(C(=O)c1ccccc1F)c1nc(-c2ccc(OC)cc2)cs1	104.0	103.0	-2.4	0.0	0.9	-2.9	/	/	/
O=C1c2ccccc2S(=O)(=O)c2cc(N3CCOCC3)ccc21	88.0	82.0*[inhibitor]	-0.4	-5.0	-4.4	-1.2	98.0	-7.0	99.0
CC1(C)Cc2c(c(N3CCOCC3)nc3sc(-c4ccc(C(=O)O)o4)c(N)c23)CO1	-5.0*	80.0	0.0	62.0*	1.5	0.1	89.0	-2.0	93.0
CCc1c(C)nc2cc(-c3ccc(OC)c(OC)c3)nn2c1N1CCCC1	-1.0*[inhibitor]	2.0*[inhibitor]	0.8	-28.0	-2.2	-1.3	106.0	0.0	109.0
C#CCOCCOCCOCCNc1nc(N2CCN(C(=O)[C@H](CCCCN)n3cc([C@@H](N)C(C)CC)nn3)CC2)nc(N2CCN(C(=O)[C@H](Cc3ccc(O)cc3)n3cc([C@@H](N)CC(C)C)nn3)CC2)n1 (stereo not given in full)	158.0*	110.0	-0.3	43.0	-1.0	-1.0	135.0	22.0	107.0
CCC(C)c1ccc(S(=O)(=O)N2CCN(C(C)CC(=O)O)CC2)cc1 (stereo not given)	101.0	102.0	-0.7	0.0	-1.3	-2.5	/	/	/
O=C(COC(=O)c1ccco1)NC12CC3CC(CC(C3)C1)C2	/	/	-1.9	/	/	-2.8	/	/	/
CCCCN(CC)CCNC(=O)c1cc2c(-c3ccc(Cl)cc3)nn(C)c2s1	198.0*	109.0	1.2	47.0*	-10.6	9.7	201.0	98.0*	115.0
CCOc1ccccc1N(CC(=O)Nc1ccccc1C(=O)N1CCOCC1)S(C)(=O)=O	94.0	96.0	-1.1	-5.0	2.4	-1.9	/	/	/
